Screening data (PubChem)
Sampled rows, rich in hits. Any-hit rate of the full collection: about 3%.
SENP8 block-1 – SENP8 protease inhibition. Q96LD8. purified SENP8, Z-RLRGG-aminoluciferin cleavage, luminescence. inhibition, % at 10 µM. actives 1.2% (n = 330,000); in the data active means inhibition above about 50%
Apaf-1 inh – inhibitors of human Apaf-1 apoptosome; O14727; reconstituted apoptosome caspase-3 activity, DEVD-Rh110 fluorescence; actives 0.71% (n = 330,000); inhibition, % at 20 µM; AID 489030; active means inhibition of at least 40% at 20 µM;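 further: plate controls were DMSO wells for no effect and DEVD-CHO caspase inhibitor wells for full effect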
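Assay system – apoptosome proteins · Medium – Hepes buffer, pH 7.5 · Also added – cytochrome c with DEVD-Rh110 · Timing – 30 min compound preincubation, 50 min activation, room temperature · Detection – Rh110 fluorescence, excitation 480 nm, emission 540 nm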
SENP8 block-2 – SENP8 (human) protease inhibition | Q96LD8 | recombinant SENP8, Nedd8 substrate fluorescence | inhibition, % at 20 µM | actives 0.64% (n = 360,000) | AID 602440; in the data active means inhibition mostly above about 40%, no sharp cut-off; inactive means mostly below about 27%
SENP6 inh – blocks the human protease SENP6 | Recombinant SENP6 catalytic domain, aminoluciferin luminescence | inhibition, % at 10 µM | actives 1.8% (n = 330,000) | AID 2599;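 active means inhibition above about 50% at the single tested dose, limit read from the data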;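 further: plate controls were DMSO wells with enzyme for no effect and DMSO wells lacking enzyme for full effect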
SENP7 inh – inhibitors of human SENP7 protease; Q9BQF6; recombinant SENP7, Z-RLRGG-aminoluciferin luminescence, 40 min; inhibition, % at 5 µM; actives 1.5% (n = 330,000);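 active means inhibition above about 50% at the single test dose, limit read from the data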;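 further: plate controls were DMSO with enzyme for no effect and no enzyme buffer wells for full effect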
Target sequence (Q9BQF6 706-1050 limits assumed): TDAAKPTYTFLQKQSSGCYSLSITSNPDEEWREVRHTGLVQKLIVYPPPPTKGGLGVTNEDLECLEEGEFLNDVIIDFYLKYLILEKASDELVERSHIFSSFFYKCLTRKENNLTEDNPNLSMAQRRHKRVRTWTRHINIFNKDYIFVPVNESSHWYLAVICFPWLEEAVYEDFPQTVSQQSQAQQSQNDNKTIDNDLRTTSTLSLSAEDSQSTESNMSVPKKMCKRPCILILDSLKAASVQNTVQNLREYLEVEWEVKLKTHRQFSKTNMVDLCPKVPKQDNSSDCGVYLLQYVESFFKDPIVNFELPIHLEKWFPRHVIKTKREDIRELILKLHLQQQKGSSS
UBC13 polyUb – blocks human UBC13 polyubiquitin chain formation | P61088 | TR-FRET | inhibition, % at 20 µM | actives 0.47% (n = 330,000); in the data active means inhibition above about 45%, passing the limit was not always enough
Target sequence (P61088 whole entry, looked up): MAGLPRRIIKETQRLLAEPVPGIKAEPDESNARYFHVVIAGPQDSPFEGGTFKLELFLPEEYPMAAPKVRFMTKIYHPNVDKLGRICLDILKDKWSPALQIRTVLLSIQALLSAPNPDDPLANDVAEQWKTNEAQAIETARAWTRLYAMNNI
SENP8 confirm – human SENP8 inhibition, confirmed. shares compounds with SENP7 inh. Recombinant SENP8, Z-RLRGG-aminoluciferin luminescence, 60 min. inhibition, % at 12.5 µM. actives 40% (n = 6,200). AID 488912;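 active means mean inhibition across replicates above about 50%, limit read from the data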
SENP6 conf – confirmation of human SENP6 protease inhibitors | inhibition, % at 12.5 µM | recombinant SENP6, Z-RLRGG-aminoluciferin luminescence | actives 58% (n = 6,200) | AID 488915 | shares compounds with SENP7 inh
SENP7 confirm – human SENP7 inhibition, confirmed | actives 69% (n = 6,200) | recombinant SENP7, Z-RLRGG-aminoluciferin luminescence, 40 min | inhibition, % at 12.5 µM | shares compounds with SENP7 inh | AID 488917
Casp3 select – inhibits human caspase-3 in SENP selectivity test. actives 60% (n = 6,200). purified caspase-3, Z-DEVD-aminoluciferin luminescence, 60 min. AID 488918. inhibition, % at 12.5 µM. shares compounds with SENP7 inh;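 active means mean inhibition above about 50%, limit read from the data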;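 further: plate controls were enzyme with DMSO for no effect and wells without caspase-3 for full effect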
SENP luc ctr – luminescence interference (SENP counter-screen); Pre-incubated SENP8/Z-RLRGG-aminoluciferin, luciferase luminescence interference; actives 39% (n = 6,200); AID 488919; shares compounds with SENP7 inh; inhibition, % at 12.5 µM;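 active means mean inhibition above about 50% when retested at one dose, limit read from the data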;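 further: plate controls were DMSO wells with completed reaction for no effect and substrate without enzyme for full effect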
Numbers without * were called inactive.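 How the source made its calls, unless noted: active means mean inhibition above about 50% in the one-dose retest (limit read from the data); inactive means the rest.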

O=C(Oc1ccc(Br)cc1C(=S)N1CCCC1)c1ccccc1Cl was read as SENP8 block-1 3.9, Apaf-1 inh 14.4, SENP8 block-2 7.9, SENP6 inh -10.2, SENP7 inh 10.1 and UBC13 polyUb -7.2.
CC1(C(=O)O)CCCN1C(=O)c1cc2ccccc2s1 (centres undefined) was read as SENP8 block-2 6.9.
Screening C/C(=N/N=C(\C)c1ccccc1O)c1ccccc1O returned SENP8 block-1 -9.2, Apaf-1 inh -1.4, SENP8 block-2 29.4, SENP6 inh -1.4, SENP7 inh 47.2 and UBC13 polyUb -8.2.
Screening COc1ccc(N2CCN(C(=O)COC(=O)CCOc3ccc(C(C)(C)C)cc3)CC2)cc1 returned SENP8 block-1 -4.9, Apaf-1 inh 3.0, SENP8 block-2 1.3, SENP6 inh -7.2, SENP7 inh 2.1 and UBC13 polyUb -5.5.
`Cc1ccc(-c2cc(C(=O)N3CCOCC3)no2)cc1` gave SENP8 block-1 45.3, Apaf-1 inh -1.5, SENP8 block-2 9.8, SENP6 inh 60.9*, SENP7 inh 58.1*, UBC13 polyUb 4.8, SENP8 confirm 52.8*, SENP6 conf 49.7, SENP7 confirm 82.3*, Casp3 select 81.2* and SENP luc ctr 55.2*.
`COc1ccccc1/C=N/Nc1nccnc1Cl` gave SENP8 block-1 85.2*, Apaf-1 inh 6.9, SENP8 block-2 -150.9, SENP6 inh 90.2*, SENP7 inh 90.8*, UBC13 polyUb -4.5, SENP8 confirm 86.1*, SENP6 conf 84.8*, SENP7 confirm 98.5*, Casp3 select 95.3* and SENP luc ctr 89.3*.
`Cc1ccnc(NC(=O)Nc2ccc(F)cc2)c1` gave SENP8 block-1 29.8, Apaf-1 inh 7.3, SENP8 block-2 19.9, SENP6 inh 70.6*, SENP7 inh 41.6, UBC13 polyUb -14.1, SENP8 confirm 16.9, SENP6 conf 30.9, SENP7 confirm 41.9, Casp3 select 21.8 and SENP luc ctr 3.4.
For CC(C)(C)OC(=O)[C@H](Cc1ccccc1)NC(=O)c1nc[nH]c1C(=O)N1CCNCC1 the results were SENP8 block-1 1.4, Apaf-1 inh 11.2, SENP8 block-2 9.4, SENP6 inh -22.5, SENP7 inh 11.8 and UBC13 polyUb 13.0.
COc1cc2nc(Nc3ccc(C)c(C)c3)nc(N)c2cc1OC was read as SENP8 block-1 3.2, Apaf-1 inh 9.0, SENP8 block-2 -291.5, SENP6 inh 26.5, SENP7 inh 18.6 and UBC13 polyUb 34.2.
For Cc1ccc(S(=O)(=O)n2nccc2-c2c(-c3ccccc3)noc2C)cc1 the results were SENP8 block-1 -13.1, Apaf-1 inh 13.5, SENP8 block-2 7.6, SENP6 inh -9.7, SENP7 inh -8.7 and UBC13 polyUb 0.6.
Screening COC(=O)c1ccccc1NC(=O)CSc1n[nH]c(-c2ccco2)n1 returned SENP8 block-1 -7.2, Apaf-1 inh 8.2, SENP8 block-2 2.4, SENP6 inh -15.1, SENP7 inh -6.2 and UBC13 polyUb -8.4.
`COc1cc(SC)ccc1C(=O)Nc1ccc(Cl)cn1` gave SENP8 block-1 87.0*, Apaf-1 inh 17.2, SENP8 block-2 -7.2, SENP6 inh 14.1, SENP7 inh 96.2*, UBC13 polyUb 7.7, SENP8 confirm -1.2, SENP6 conf -0.4, SENP7 confirm 2.2, Casp3 select 0.0 and SENP luc ctr -3.4.
Screening O=C(Nc1ccc2nc(-c3cccs3)[nH]c2c1)c1cccs1 returned SENP8 block-1 -2.2, Apaf-1 inh 2.4, SENP8 block-2 -424.5, SENP6 inh -3.3, SENP7 inh 5.8 and UBC13 polyUb -5.2.
Screening CCOC(=O)C(C)On1c(-c2ccc(Cl)cc2)nc2ccc([N+](=O)[O-])cc21 (centres undefined) returned SENP8 block-1 65.1*, Apaf-1 inh 3.2, SENP8 block-2 -48.2, SENP6 inh 70.0*, SENP7 inh 49.9, UBC13 polyUb 5.2, SENP8 confirm -0.4, SENP6 conf -5.4, SENP7 confirm 28.6, Casp3 select 6.4 and SENP luc ctr 24.9.
Cc1csc(NC(=O)c2ccccc2O)n1 was read as SENP8 block-1 -3.1, Apaf-1 inh -0.5, SENP8 block-2 -398.6, SENP6 inh 10.1, SENP7 inh 6.3 and UBC13 polyUb 2.2.
Screening Oc1ccccc1-c1cc(-c2ccc(F)cc2)n[nH]1 returned SENP8 block-1 88.5*, Apaf-1 inh 9.4, SENP8 block-2 5.0, SENP6 inh 94.2*, SENP7 inh 93.6*, UBC13 polyUb 10.6, SENP8 confirm 93.6*, SENP6 conf 94.2*, SENP7 confirm 100.0*, Casp3 select 71.6* and SENP luc ctr 79.9*.
`Cc1ccc(NC(=O)COc2ccccc2)cc1Cl` gave SENP8 block-1 12.7, Apaf-1 inh 7.6, SENP8 block-2 9.8, SENP6 inh 2.4, SENP7 inh -3.5 and UBC13 polyUb -7.4.
O=C(Nc1ccc(Cl)cn1)c1cccc(OCc2ccccc2)c1 was read as SENP8 block-1 -8.4, Apaf-1 inh 10.5, SENP8 block-2 13.3, SENP6 inh -10.2, SENP7 inh -5.2 and UBC13 polyUb 8.2.
For Nc1nc2ccccc2n1/N=C/c1ccc2c(c1)OCO2 the results were SENP8 block-1 84.2*, Apaf-1 inh 10.3, SENP8 block-2 5.9, SENP6 inh 90.4*, SENP7 inh 90.0*, UBC13 polyUb 4.2, SENP8 confirm 86.1*, SENP6 conf 86.5*, SENP7 confirm 97.6*, Casp3 select 85.5* and SENP luc ctr 82.0*.
Cc1c(NC(=O)c2cc(C(C)C)on2)c(=O)n(-c2ccccc2)n1C was read as SENP8 block-1 -3.1, Apaf-1 inh -22.0, SENP8 block-2 7.0, SENP6 inh -10.2, SENP7 inh 3.6 and UBC13 polyUb 0.2.
Screening O=c1c2ccccc2oc2ccc(-c3ccc4[nH]ccc4c3)cc12 returned SENP8 block-1 43.8, Apaf-1 inh -0.6, SENP8 block-2 -81.3, SENP6 inh 53.4*, SENP7 inh 47.6, UBC13 polyUb 23.0, SENP8 confirm 16.7, SENP6 conf 36.5, SENP7 confirm 57.1*, Casp3 select 18.2 and SENP luc ctr 16.8.
